From ChEMBL document CHEMBL1649418, “Pyrimidine derivatives as potent and selective A3 adenosine receptor antagonists” (J Med Chem, 2011)

Assays:
Format in all cases: cell-based
[1] = molecular target: T1, Adenosine receptor A2b (Homo sapiens) (UniProt P29275); assay: Displacement of [3H]DPCPX from human adenosine A2B receptor expressed in HEK293 cells at 0.1 uM by liquid scintillation counting
T1 sequence (whole entry): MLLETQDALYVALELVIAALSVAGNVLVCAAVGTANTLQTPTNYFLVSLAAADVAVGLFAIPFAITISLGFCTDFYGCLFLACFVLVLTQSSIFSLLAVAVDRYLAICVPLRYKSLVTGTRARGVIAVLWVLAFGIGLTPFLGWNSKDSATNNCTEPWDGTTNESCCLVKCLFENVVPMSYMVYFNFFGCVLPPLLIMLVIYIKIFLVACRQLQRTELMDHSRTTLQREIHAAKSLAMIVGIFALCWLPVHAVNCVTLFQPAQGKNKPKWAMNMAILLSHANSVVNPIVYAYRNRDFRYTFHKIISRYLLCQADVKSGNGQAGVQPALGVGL
Method in brief: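 HEK-293 membranes (18 μg) were incubated with [3H]DPCPX (35 nM) at 25 °C for 30 min, with six concentrations from 0.1 nM to 1 μM. Nonspecific binding was defined with 400 μM NECA. Filters were washed six times with ice-cold buffer and counted by scintillation. Ki (Cheng–Prusoff) is mean ± SEM, n=3; % displacement at 0.1 μM is n=2.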

[2] = molecular target: T2, Adenosine receptor A1 (Homo sapiens, UniProt P30542); assay: Displacement of [3H]DPCPX from human adenosine A1 receptor expressed in CHO cells by liquid scintillation counting
T2 sequence (P30542 whole entry): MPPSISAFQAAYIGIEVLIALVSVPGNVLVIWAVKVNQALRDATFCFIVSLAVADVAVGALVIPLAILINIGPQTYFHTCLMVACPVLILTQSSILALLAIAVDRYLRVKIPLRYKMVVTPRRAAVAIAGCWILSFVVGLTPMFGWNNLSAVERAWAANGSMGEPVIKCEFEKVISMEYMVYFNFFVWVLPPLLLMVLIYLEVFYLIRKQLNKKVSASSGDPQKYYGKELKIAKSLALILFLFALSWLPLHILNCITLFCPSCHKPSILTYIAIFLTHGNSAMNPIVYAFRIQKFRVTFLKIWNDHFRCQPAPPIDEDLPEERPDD
Method in brief: (§1)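 Transfected CHO cell membranes (15 μg) were incubated with [3H]DPCPX at 25 °C for 60 min, with six test concentrations from 0.1 nM to 1 μM. Nonspecific binding was defined with 10 μM R-PIA. Filters were washed four times with ice-cold buffer before scintillation counting. Ki (Cheng–Prusoff) is mean ± SEM, n=3; % displacement at 0.1 μM is n=2.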

[3] = molecular target: T3, Adenosine receptor A3 (Homo sapiens, UniProt P0DMS8); assay: Displacement of [3H]NECA from human adenosine A3 receptor expressed in human HeLa cells by liquid scintillation counting; settings: read-out: Ki
T3 sequence (P0DMS8 whole entry): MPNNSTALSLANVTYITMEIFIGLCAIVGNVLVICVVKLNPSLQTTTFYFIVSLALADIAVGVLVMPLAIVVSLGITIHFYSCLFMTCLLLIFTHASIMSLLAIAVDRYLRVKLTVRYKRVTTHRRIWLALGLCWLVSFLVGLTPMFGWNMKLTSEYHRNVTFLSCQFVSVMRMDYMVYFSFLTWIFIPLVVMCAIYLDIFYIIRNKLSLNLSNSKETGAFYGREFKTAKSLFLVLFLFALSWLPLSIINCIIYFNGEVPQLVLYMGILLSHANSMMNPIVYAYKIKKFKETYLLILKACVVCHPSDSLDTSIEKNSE
Method in brief: (§2)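 HeLa membranes (90 μg) carrying hA3AR were incubated with [3H]NECA (30 nM) at 25 °C for 180 min, with six concentrations from 0.1 nM to 1 μM. Nonspecific binding was defined with 100 μM R-PIA. Filters were washed six times and counted by scintillation.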

[4] = molecular target: T4, Adenosine receptor A2a (Homo sapiens, UniProt P29274); assay: Displacement of [3H][…] from human adenosine A2A receptor expressed in human HeLa cells at 0.1 uM by liquid scintillation counting
Method in brief: (§3)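 Nonspecific binding was defined with 50 μM NECA. Filters were washed four times with ice-cold buffer, then counted by scintillation. Ki (Cheng–Prusoff) is mean ± SEM, n=3; % displacement at 0.1 μM is n=2.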

[5] = molecular target: T4, Adenosine receptor A2a; assay: Displacement of [3H][…] from human adenosine A2A receptor expressed in human HeLa cells by liquid scintillation counting; method in brief: as §3
[6] = molecular target: T5, Adenosine receptor A1 (Homo sapiens) (UniProt P30542); assay: Displacement of [3H]DPCPX from human adenosine A1 receptor expressed in CHO cells at 0.1 uM by liquid scintillation counting; method in brief: as §1
T5 sequence (whole entry): T2 sequence (P30542 whole entry)

[7] = molecular target: T6, Adenosine receptor A3 (Homo sapiens) (UniProt P0DMS8); assay: Displacement of [3H]NECA from human adenosine A3 receptor expressed in human HeLa cells at 0.1 uM by liquid scintillation counting
T6 sequence (whole entry): T3 sequence (P0DMS8 whole entry)
Method in brief: as §2, with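 “scintillation. Ki (Cheng–Prusoff) is mean ± SEM, n=3; % displacement at 0.1 μM is n=2.” for “scintillation.”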

T4 sequence (P29274 whole entry): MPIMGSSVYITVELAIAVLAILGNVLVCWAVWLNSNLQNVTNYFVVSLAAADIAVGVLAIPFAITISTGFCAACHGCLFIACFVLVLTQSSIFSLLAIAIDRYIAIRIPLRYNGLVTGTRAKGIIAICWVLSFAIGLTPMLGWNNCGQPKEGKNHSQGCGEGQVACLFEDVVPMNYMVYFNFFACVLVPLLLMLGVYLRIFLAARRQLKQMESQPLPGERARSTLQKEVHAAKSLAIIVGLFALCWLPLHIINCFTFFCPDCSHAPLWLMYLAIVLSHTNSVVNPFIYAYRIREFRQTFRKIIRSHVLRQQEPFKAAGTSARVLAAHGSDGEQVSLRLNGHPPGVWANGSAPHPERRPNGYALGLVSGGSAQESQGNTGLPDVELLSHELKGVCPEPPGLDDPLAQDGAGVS

Row | SMILES | inhibition [1] | Ki [2] | Ki [3] | inhibition [4] | Ki [5] | inhibition [6] | inhibition [7]
1 | CCCC(=O)Nc1cc(-c2ccccc2OC)nc(-c2ccccc2OC)n1 | 3% | 41.3 nM | 110 nM | 14% | – | – | –
2 | CCCC(=O)Nc1cc(-c2ccccc2F)nc(-c2ccccc2F)n1 | 9% | 18.7 nM | 135 nM | – | 142 nM | – | –
3 | CCCC(=O)Nc1cc(-c2ccc(F)cc2)nc(-c2ccc(F)cc2)n1 | 2% | 82.3 nM | 34.8 nM | – | 1830 nM | – | –
4 | CC(=O)Nc1cc(-c2cccs2)nc(-c2cccs2)n1 | 23% | – | 8 nM | – | 24.6 nM | 19% | –
5 | CCC(=O)Nc1cc(-c2ccc(C)cc2)nc(-c2ccc(C)cc2)n1 | 2% | 36.9 nM | 18.3 nM | 1% | – | – | –
6 | CCCC(=O)Nc1cc(-c2ccc3c(c2)OCO3)nc(-c2ccc3c(c2)OCO3)n1 | 16% | 9.7 nM | 59 nM | 22% | – | – | –
7 | CC(=O)Nc1cc(-c2ccsc2)nc(-c2ccsc2)n1 | 16% | – | 20.2 nM | – | 39.8 nM | 13% | –
8 | CCCC(=O)Nc1nc(-c2ccc(C(C)=O)cc2)cc(-c2ccc(C(C)=O)cc2)n1 | 2% | – | – | 14% | – | 7% | 22%
9 | CCCC(=O)Nc1cc(/C=C/c2ccccc2)nc(/C=C/c2ccccc2)n1 | 8% | – | – | 1% | – | 1% | 25%
10 | CC(=O)Nc1cc(-c2ccccc2F)nc(-c2ccccc2F)n1 | 21% | – | 18.1 nM | – | 73.8 nM | 17% | –
11 | CC(=O)Nc1nc(-c2ccc(C(F)(F)F)cc2)cc(-c2ccc(C(F)(F)F)cc2)n1 | 2% | – | – | 1% | – | 2% | 10%
12 | CCCC(=O)Nc1nc(-c2ccc(Cl)cc2)cc(-c2ccc(Cl)cc2)n1 | 1% | – | – | 3% | – | 1% | 17%
13 | CCCC(=O)Nc1nc(-c2ccc(C)cc2)cc(-c2ccc(C)cc2)n1 | 10% | 3760 nM | 131 nM | 2% | – | – | –
14 | CCC(=O)Nc1nc(-c2ccc(Cl)cc2)cc(-c2ccc(Cl)cc2)n1 | 2% | – | – | 11% | – | 1% | 14%
15 | CCCC(=O)Nc1nc(-c2ccc3c(c2)OCO3)cc(-c2ccc3c(c2)OCO3)n1 | 1% | 678 nM | 751 nM | 8% | – | – | –
16 | CCC(=O)Nc1cc(-c2ccc(C(F)(F)F)cc2)nc(-c2ccc(C(F)(F)F)cc2)n1 | 8% | – | – | 17% | – | 3% | 12%
17 | CCC(=O)Nc1nc(-c2ccc(OC)cc2)cc(-c2ccc(OC)cc2)n1 | 8% | – | – | 1% | – | 2% | 13%
18 | CC(=O)Nc1nc(-c2cccs2)cc(-c2cccs2)n1 | 3% | – | – | 5% | – | 2% | 21%
19 | CSc1ccc(-c2cc(-c3ccc(SC)cc3)nc(NC(C)=O)n2)cc1 | 2% | – | – | 1% | – | 1% | 14%
20 | CC(=O)Nc1cc(-c2ccc(F)cc2)nc(-c2ccc(F)cc2)n1 | 1% | – | 16.7 nM | – | 1330 nM | 15% | –

Row | SMILES | inhibition [1] | Ki [2] | Ki [3] | inhibition [4] | Ki [5] | inhibition [6] | inhibition [7]
21 | CCCC(=O)Nc1nc(-c2ccc(C(F)(F)F)cc2)cc(-c2ccc(C(F)(F)F)cc2)n1 | 13% | – | – | 2% | – | 1% | 2%
22 | CCC(=O)Nc1nc(-c2ccc(F)cc2)cc(-c2ccc(F)cc2)n1 | 1% | – | – | 3% | – | 14% | 22%
23 | CCCC(=O)Nc1nc(-c2ccc(SC)cc2)cc(-c2ccc(SC)cc2)n1 | 2% | – | – | 7% | – | 3% | 3%
24 | CC(=O)Nc1nc(-c2ccco2)cc(-c2ccco2)n1 | 11% | – | – | 19% | – | 1% | 9%
25 | CCC(=O)Nc1nc(-c2ccoc2)cc(-c2ccoc2)n1 | 11% | – | – | 2% | – | 3% | 16%
26 | COc1ccccc1-c1cc(-c2ccccc2OC)nc(NC(C)=O)n1 | 1% | – | – | 10% | – | 4% | 2%
27 | CCCC(=O)Nc1cc(-c2ccc(SC)cc2)nc(-c2ccc(SC)cc2)n1 | 1% | – | – | 2% | – | 3% | 12%
28 | CCC(=O)Nc1cc(-c2ccccc2OC)nc(-c2ccccc2OC)n1 | 7% | 113 nM | 23.2 nM | 22% | – | – | –
29 | CCCC(=O)Nc1nc(-c2ccccc2OC)cc(-c2ccccc2OC)n1 | 1% | – | – | 11% | – | 13% | 18%
30 | CCC(=O)Nc1nc(-c2ccc(OC)cc2OC)cc(-c2ccc(OC)cc2OC)n1 | 3% | – | – | 14% | – | 3% | 17%
31 | CCCC(=O)Nc1nc(-c2ccc(OC)cc2)cc(-c2ccc(OC)cc2)n1 | 9% | – | – | 24% | – | 2% | 15%
32 | CC(=O)Nc1nc(-c2ccc(F)cc2)cc(-c2ccc(F)cc2)n1 | 1% | – | – | 2% | – | 2% | 8%
33 | CCC(=O)Nc1nc(-c2ccc(C(C)=O)cc2)cc(-c2ccc(C(C)=O)cc2)n1 | 1% | – | – | 12% | – | 1% | 17%
34 | CCC(=O)Nc1nc(-c2ccc3c(c2)OCO3)cc(-c2ccc3c(c2)OCO3)n1 | 1% | 535 nM | 127 nM | 16% | – | – | –
35 | CCCC(=O)Nc1cc(-c2ccsc2)nc(-c2ccsc2)n1 | 21% | 65.1 nM | – | 23% | – | – | 11%
36 | CCCC(=O)Nc1nc(/C=C/c2ccccc2)cc(/C=C/c2ccccc2)n1 | 2% | – | – | 3% | – | 1% | 12%
37 | CC(=O)Nc1nc(-c2ccccc2)cc(-c2ccccc2)n1 | 6% | – | – | 11% | – | 17% | 13%
38 | CC(=O)Nc1nc(-c2ccccc2F)cc(-c2ccccc2F)n1 | 10% | – | – | 12% | – | 8% | 15%
39 | CC(=O)Nc1nc(-c2ccc(C(C)=O)cc2)cc(-c2ccc(C(C)=O)cc2)n1 | 14% | – | – | 8% | – | 7% | 2%
